The values below come from paper PMC4091967 (International Journal of Oncology, 2014).

In series [1] the test system is DU-145 prostate cancer cells. Kind of series: Trypan blue exclusion cell viability assay. It counts as cell-based, human. To be noted: for EC100: read-out: EC100 values in DU-145 cells, trypan blue exclusion, 72 h, mean ± SEM. An outline of the steps:
(§1)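 Seeding 24 h ahead was DU-145 at 6,000 cells/well in DMEM and PC-3 at 6,500 cells/well in RPMI-1640, both with 10% FBS and 1% penicillin/streptomycin. Compounds were added from DMSO stocks (0.2% final DMSO) for 72 h, in quadruplicate. Cells were trypsinized, washed in calcium-free PBS, resuspended in PBS and counted by automated trypan blue exclusion. EC50 came from ≥6 concentrations bracketing a preliminary estimate; 3 independent experiments.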

Series [2] relates to PC-3 prostate cancer cells. Kind of series: Trypan blue exclusion cell viability assay. To be noted: for EC100: read-out: EC100 values in PC-3 cells, trypan blue exclusion, 72 h, mean ± SEM. It counts as cell-based, human. An outline of the steps:
as §1

The nature of series [3]: Trypan blue exclusion cell viability assay on normal cells, 72 h. It counts as cell-based, human. To be noted: human, HIFF (human infant foreskin fibroblasts). The essentials:
(§2)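 HIFF fibroblasts (infant foreskin, donor-consented) were kept in DMEM with 10% FBS and 1% penicillin/streptomycin at 37°C and 5% CO2, seeded at 6,000 cells/well 24 h ahead. Cells were treated for 72 h at 50 μM or at single lower concentrations (0.2% final DMSO), in quadruplicate. Cells were trypsinized, washed in calcium-free PBS, resuspended in PBS, and viability was scored by automated trypan blue exclusion.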

The test system of series [4] is DU-145 prostate cancer cells. The series is described as follows: Alamar Blue cell viability assay. It counts as cell-based. To be noted: Homo sapiens, DU-145, read-out: EC50 value in Alamar Blue. The essentials: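 DU-145 cells were grown in DMEM with 10% FBS and 1% penicillin/streptomycin at 37°C and 5% CO2, then seeded at 6,000 cells/well 24 h before treatment. Compounds were added from DMSO stocks to 0.2% final DMSO for 72 h, in quadruplicate. After PBS wash, wells got Alamar Blue for 6 h; fluorescence ex 530/em 590 nm. EC50 fitted from ≥6 concentrations.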

The test system of series [5] is DU-145 prostate cancer cells. Kind of series: Crystal violet cell viability assay. It is filed as cell-based, human. To be noted: crystal violet staining, even at non-cytotoxic concentrations. An outline of the steps: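 DU-145 cells were seeded at 6,000 cells/well in DMEM/10% FBS 24 h ahead and exposed to compound for 72 h (0.2% final DMSO), in quadruplicate. Cells were fixed in 4% formaldehyde at 4°C for 30 min, washed with MeOH:AcOH 3:1, then 80% MeOH, and stained with 0.1% crystal violet for 1 h at room temperature. Stain was dissolved in 10% AcOH; A570 read against untreated control.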

The subject of series [6] is HIFF (human infant foreskin fibroblasts) normal cells. The series is described as follows: Trypan blue exclusion cell viability assay on normal cells, 72 h. It is filed as cell-based. To be noted: 50 μM flavonol, mean ± SEM. The essentials: as §2
The next series deals with B12 cells. To be noted: 3 h incubation, ref 70 (Liu et al); cited from earlier work.
Where [7] appears, read: Homo sapiens, DU-145, 72 h, read-out: EC50 values in DU-145 cells, trypan blue exclusion, 72 h, mean ± SEM.
Setting [8] is: Homo sapiens, DU-145, read-out: EC100 - EC50 values in DU-145 cells, difference between EC100 and EC50, mean ± SEM.
The mark [9] stands for this setting: Homo sapiens, PC-3, 72 h, read-out: EC50 values in PC-3 cells, trypan blue exclusion, 72 h, mean ± SEM.
Setting [10] is: read-out: EC100 - EC50 values in PC-3 cells, difference between EC100 and EC50, mean ± SEM.
Where [11] appears, read: Homo sapiens, PC-3, read-out: EC100 - EC50 values in PC-3 cells, difference between EC100 and EC50, mean ± SEM.
The mark [12] stands for this setting: read-out: EC100 - EC50 values in DU-145 cells, difference between EC100 and EC50, mean ± SEM.
Where [13] appears, read: read-out: EC50 values in DU-145 cells, trypan blue exclusion, 72 h, mean ± SEM.

Like-named read-outs stand apart in the source and are kept apart here. A value given as a limit tells only on which side of the number the result lay.

For `O=C(c1ccccc1)c1cccc(-c2oc3cc(O)cc(O)c3c(=O)c2O)c1` [5a, 2-(3-Benzoylphenyl)-3,5,7-trihydroxy-4H-chromen-4-one], the concentration for a half-maximal effect (EC50) (in general, the concentration needed to bring the measured effect to its halfway point) is 14.8 ± 0.71 µM in series [1] (setting [7]), 5.62 ± 5.5 µM in series [1] (setting [8]), 9.31 ± 0.58 µM in series [2] (setting [9]) and 8.55 ± 2.06 µM in series [2] (setting [10]). For the same compound, in series [3], the viability (as a rule, a per cent measure of how many cells are alive, often set against a control) at 72 h, 50 μM stood at 34.8 ± 0.2%.
With `O=C(c1ccccc1)c1ccc(-c2oc3cc(O)cc(O)c3c(=O)c2O)cc1` [5b, 2-(4-Benzoylphenyl)-3,5,7-trihydroxy-4H-chromen-4-one], the EC50 worked out at 16.6 ± 0.7 µM in series [1] (setting [7]), 24.4 ± 1.1 µM in series [1] (setting [8]), 9.97 ± 0.36 µM in series [2] (setting [9]) and 12.3 ± 0.99 µM in series [2] (setting [11]). Moreover, the EC100 was found to be 41 ± 2.18 µM in series [1] (Homo sapiens, DU-145, 72 h) and 22.3 ± 0.91 µM in series [2] (Homo sapiens, PC-3, 72 h). The compound further registered a viability at 72 h, 50 μM in series [3] of 32.3 ± 2.92%.
As for `O=c1c(O)c(-c2cccc(I)c2)oc2cc(O)cc(O)c12` [5c, 3,5,7-Trihydroxy-2-(3-iodophenyl)-4H-chromen-4-one], the concentration for a half-maximal effect (EC50) is 14.5 ± 1.02 µM in series [1] (setting [7]), 10.1 ± 0.84 µM in series [1] (setting [8]), 10.5 ± 0.72 µM in series [2] (setting [9]) and 9 ± 1.06 µM in series [2] (setting [10]). Also, the viability at 72 h, 50 μM in series [3] was 46.8 ± 2.48%.
The corresponding values for `O=c1c(O)c(-c2ccc(I)cc2)oc2cc(O)cc(O)c12` [5d, 3,5,7-Trihydroxy-2-(4-iodophenyl)-4H-chromen-4-one] are 7.51 ± 0.27 µM, 2.33 ± 2.05 µM, 4.13 ± 0.16 µM, 6.21 ± 0.59 µM and 34.8 ± 0.99%.
As for `Cc1ccc(-c2oc3cc(O)cc(O)c3c(=O)c2O)cc1` [5e, 3,5,7-Trihydroxy-2-(p-tolyl)-4H-chromen-4-one], the concentration giving a half-maximal response (EC50) was 14.3 ± 0.53 µM in series [1] (setting [7]), 9.45 ± 1.89 µM in series [1] (setting [12]), 9.89 ± 1.24 µM in series [2] (setting [9]) and 10.5 ± 3.29 µM in series [2] (setting [11]). In series [3], the viability at 72 h, 50 μM was 37.5 ± 2.27%.
For `O=c1c(O)c(-c2ccccc2)oc2cc(O)cc(O)c12` [5f, Galangin, reference compound], the half-maximal effective concentration (EC50) in series [1] (setting [7]) was 25.9 ± 0.59 µM; in series [1] (setting [12]) it was 20.5 ± 0.46 µM; in series [2] (setting [9]) it was 17.1 ± 1.29 µM; in series [2] (setting [11]), 26.8 ± 5.31 µM. Further, the EC100 in series [1] (Homo sapiens, DU-145, 72 h) came to 46.4 ± 3.92 µM; in series [2] (Homo sapiens, PC-3, 72 h), 43.9 ± 4.14 µM. In series [3], this compound registered a viability at 72 h, 50 μM of 48 ± 1.38%.
On to `O=c1c(O)c(-c2cccc(-c3ccccc3)c2)oc2cc(O)cc(O)c12` [8c, 2-[(1,1′-Biphenyl)-3-yl]-3,5,7-trihydroxy-4H-chromen-4-one], for which the EC50 in series [1] (setting [7]) came to 6.33 ± 0.58 µM; in series [1] (setting [8]) it was 11.7 ± 1.11 µM; in series [2] (setting [9]) it was 6.35 ± 0.26 µM; in series [2] (setting [10]), 4.98 ± 1.54 µM. This compound showed a viability at 72 h, 50 μM in series [3] of 34.6 ± 2.74%.
Regarding `O=c1c(O)c(-c2ccc(-c3ccccc3)cc2)oc2cc(O)cc(O)c12` [8d, 2-[(1,1′-Biphenyl)-4-yl]-3,5,7-trihydroxy-4H-chromen-4-one], the EC50 in series [1] (setting [7]) was determined as 5.57 ± 0.6 µM; in series [1] (setting [8]), 6.86 ± 0.18 µM; in series [2] (setting [9]) it was 5.4 ± 0.63 µM; in series [2] (setting [10]) it was 3.35 ± 0.93 µM. The compound also displayed a viability at 72 h, 50 μM in series [3] of 34.4 ± 3.67%.
Regarding `COc1ccc(-c2oc3cc(O)cc(O)c3c(=O)c2O)cc1` [Kaempferide, reference compound], the EC50 in series [1] (setting [7]) came to 19.8 µM; in series [1] (setting [13]), 19.8 ± 0.5 µM; in series [1] (setting [12]) it was 19.4 ± 2.02 µM; in series [2] (setting [9]) it was 14.9 ± 0.78 µM; in series [2] (setting [11]), 19.3 ± 2.1 µM; in series [4], 30.1 µM. The EC100 in series [1] (Homo sapiens, DU-145, 72 h) was 39.2 ± 0.87 µM; in series [2] (Homo sapiens, PC-3, 72 h) it was 34.2 ± 1.66 µM. Also, in series [3], the viability at 72 h, 50 μM amounted to 52.2 ± 1.17%. Besides, the “maximum achievable cell viability compared to the control” value in series [5] is on record as less than 50%.
`O=c1c(O)c(-c2ccc(O)cc2)oc2cc(O)cc(O)c12` [Kaempferol, reference compound]: the EC50 in series [1] (setting [7]) was 38.4 ± 1.94 µM; in series [1] (setting [12]), 36 ± 2.02 µM; in series [2] (setting [9]) it was 33.3 ± 2.96 µM; in series [2] (setting [11]) it was 24.3 ± 4.63 µM. For the same compound, the EC100 in series [1] (Homo sapiens, DU-145, 72 h) amounted to 74.4 ± 0.83 µM; in series [2] (Homo sapiens, PC-3, 72 h) it was 57.6 ± 6.4 µM. Besides, in series [3], the viability at 72 h, 50 μM was 73.8 ± 1.38%.
In the case of `O=c1c(O)c(-c2ccc(O)c(O)c2)oc2cc(O)cc(O)c12` [Quercetin, reference compound], the EC50 came to 39.1 µM in series [1] (setting [7]); 39.1 ± 2.87 µM in series [1] (setting [13]); 46.3 ± 8.55 µM in series [1] (setting [12]); 32.9 µM in series [2] (setting [9]); 32.9 ± 4.1 µM in series [2] (read-out: EC50 values in PC-3 cells, trypan blue exclusion, 72 h, mean ± SEM); 44.3 ± 4.29 µM in series [2] (setting [10]). For the same compound, the EC50 in series [4] is 55.1 µM. Besides, the EC100 in series [1] (Homo sapiens, DU-145, 72 h) was 85.4 ± 6.11 µM; in series [2] (Homo sapiens, PC-3, 72 h) it was 77.1 ± 3.4 µM. Besides, the viability at 72 h, 50 μM in series [3] worked out at 84.5 ± 2.21%. The “% Viability of HIFF (50 μM)” value in series [6] was “least inhibitory”.
Regarding `O=c1c(-c2ccc(O)cc2)coc2cc(O)cc(O)c12` [genistein], the “MTT reduced more than the control” value in the series on B12 cells is 60%.
